# ASAP1 inh – inhibitors of human ASAP1 ArfGAP activity, primary screen, biochemical, fluorescence polarization. Arf-GAP with SH3 domain, ANK repeat and PH domain-containing protein 1 (Homo sapiens), …. ASAP1-stimulated ARF1 GTP hydrolysis, GDP FP detection. inhibition, % at 16.5 µM. 0.19% of 360,000 active. AID 624377, 2012; in the data active = inhibition above about 25%
# NPR1 activator – GC-A stimulated cGMP production enhancers – HEK293 GC-A cells, cGMP TR-FRET, EC30 ANP, primary screen. AID 1671463, 2021. 0% at EC30 ANP, 100% saturating ANP. 0.14% of 370,000 active. activation, % at 10 µM. Atrial natriuretic peptide receptor 1 (Homo sapiens), P16066; in the data active = activation above about 40%
# core dimer inh – inhibitors of HCV core protein dimerization, primary screen, biochemical, TR-FRET, high-throughput. TR-FRET GST/Flag-core106 dimerization, 1536-well. inhibition, % at 5 µM. 0.33% of 300,000 active. AID 1899, 2009;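 active = inhibition above the mean of all tested compounds plus 3 SD, set per screening campaign, cut at about 45% in these data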
#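 test system = GST/Flag-tagged HCV core106 proteins | probe or stimulus = Eu donor and XL665 acceptor anti-tag antibodies | times = compound-protein-antibody incubation 4 h at 22.5 °C | signal = TR-FRET, excitation 340 nm, emission 617 and 671 nm | measure = percent inhibition of core106 dimerization signal | controls = wells lacking GST-core106 and wells with excess unlabelled core106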
# Fh CTSL1 inh – Fasciola hepatica cathepsin L1 inhibitors, primary screen, counter-screen for PFM18AAP inhibitor project, biochemical, QFRET, fluorogenic peptide substrate. 0.49% of 300,000 active. AID 1906, 2009. inhibition, % at 5.96 µM. recombinant F. hepatica cathepsin L1, Z-Leu-Arg-MCA fluorescence;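 active = inhibition above the mean of all tested compounds plus 3 SD, set per screening campaign, cut at about 17% in these data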
# GC-B act – human GC-B receptor activators, primary screen, HEK293 GC-B cells, cGMP TR-FRET, EC30 CNP; 0% at EC30 CNP, 100% saturating CNP; activation, % at 10 µM; 0.11% of 370,000 active; AID 1920062, 2024;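 active = activation at 10 µM reaching about 35% in either raw or pattern-adjusted values, limit read from the data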
# ARFGAP1 inh – inhibitors of rat ARFGAP1 GAP activity, primary screen, biochemical, fluorescence polarization, GDP tracer. 0.26% of 360,000 active. ADP-ribosylation factor GTPase-activating protein 1 (Rattus norvegicus), Q62848. Arfgap1-stimulated ARF1 GTP hydrolysis, GDP FP detection. AID 651572, 2012. inhibition, % at 16.5 µM;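 active = inhibition above a per-plate limit, mean inhibition of low control wells plus 3 SD, cut at about 25% in these data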
#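 Material: rat Arfgap1 GAP domain (His6, aa 1-136), purified enzyme. Also added: human ARF1(Δ1-17)-GTP substrate. Compound dosing: 16.5 µM single point, 1.26% DMSO. Timing: enzyme reaction 120 min at 25 °C after 20 min preincubation. Signal: GDP detection by fluorescence polarization. Read-out basis: percent inhibition of GAP-stimulated GDP formation, scaled between DMSO and no-Arfgap1 medians.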
# Hits are given with their value; . = inactive; / = not tested or not shown; ! = not confirmed by another sample. A selection: hits, their analogues and other compounds. The true share with any hit is near 1.2%.
SMILES,ASAP1 inh,NPR1 activator,core dimer inh,Fh CTSL1 inh,GC-B act,ARFGAP1 inh
C=CCn1c(=O)c(C=Nc2cccnc2Cl)c(O)n(CCCC)c1=O,.,.,.,.,.,.
CCOC(=O)[C@]12Cc3ccccc3[C@H]1N(Cc1ccccc1)C(=O)c1cc(F)c(F)cc12,.,.,/,/,.,.
Cc1ccccc1N1C(=O)NC(=O)/C(=C\c2cnn(-c3ccccc3)c2)C1=O,.,45,.,.,.,.
O=C1NC(=O)C(=Cc2ccc(Sc3ccccc3)o2)C(=O)N1,.,51,.,.,49,.
COc1ccc(OC)c(N2C(=O)/C(=C/c3ccco3)C(=O)NC2=S)c1,/,/,83,.,/,/
O=C1/C(=C\c2ccccc2)C2OCC=C3CN4CCC56c7ccccc7N1C5C2C3CC46 (stereo not drawn),.,.,.,.,.,.
CN1/C(=C\C=Nc2ccccc2)C(C)(C)c2ccccc21,.,.,.,.,.,.
CCn1c(C)cc(/C=C2\C(=O)NC(=O)N(c3ccccc3C)C2=O)c1C,.,.,.,.,.,.
CC1=NN=C(c2ccc(N)cc2)c2cc3c(cc2C1)OCO3,.,.,.,39,.,.
COc1ccc(Oc2cc(NC(=O)c3nn(C)cc3[N+](=O)[O-])cc([N+](=O)[O-])c2)cc1,.,.,.,20,.,.
CN1C(=O)C(=Cc2ccc(Sc3ccccc3)o2)C(=O)N(C)C1=O,.,46,.,.,.,.
Cc1ccc(-n2c(O)c(C=Nc3ccc(Br)cn3)c(=O)[nH]c2=O)cc1,.,.,.,.,.,.
Cc1cc(/C=C2\C(=O)NC(=O)N(Cc3ccco3)C2=O)c(C)n1-c1ccc(O)cc1,.,.,47,.,.,.
CC(C)c1ccccc1OCC(=O)N1CCCN(C)CC1,.,.,.,18,.,.
Cc1nc2c(=O)n(C)c(=O)nc-2n(C)n1,.,.,55,112,.,.
Cc1c(C(=O)Nc2ccccc2)c2cc(O)ccc2n1Cc1ccccc1,.,61,.,.,.,.
CC(C)C[C@H]1C(=O)N2CCC[C@H]2[C@]2(O)O[C@](NC(=O)[C@@H]3C=C4c5cccc6[nH]cc(c56)C[C@H]4N(C)C3)(C(C)C)C(=O)N12,/,/,.,34,/,/
CC1(C)C[C@H]2C=C(C=O)[C@]3(C=O)C[C@]3(C)[C@H]2C1,.,.,.,17,.,.
O=C1c2ccccc2C(=O)N1Cc1nc2ccccc2c(=O)n1-c1cccnc1,.,.,.,.,.,.
CCOC(=O)c1c(-n2c(C)cc(/C=C3\C(=O)NC(=O)N(C)C3=O)c2C)sc2c1CCCC2,.,.,.,.,.,.
CCc1sc(C(=O)N2CCC3(CC2)OCCO3)cc1Br,.,.,.,.,.,.
Cc1ccc(OCC(=O)N2CCN(C)CC2)c(Br)c1,.,.,.,.,.,.
CCN1/C(=C/C=C/C2=[N+](CC)c3ccccc3C2(C)C)C(C)(C)c2ccccc21,.,.,/,/,43,.
Fc1ccc(C2=CCN(C(c3cccs3)c3nnnn3CCc3ccccc3)CC2)cc1 (stereo not drawn),.,.,.,.,.,.
CN(C)C(=O)Oc1noc2cc(Cl)ccc12,.,.,.,43,.,.
SMILES,ASAP1 inh,NPR1 activator,core dimer inh,Fh CTSL1 inh,GC-B act,ARFGAP1 inh
CC[C@@H](CO)NC(=O)[C@@H]1C=C2c3cccc4[nH]cc(c34)C[C@H]2N(C)C1,.,.,/,/,.,.
CCC(CO)NC(=O)C1C=C2c3cccc4[nH]cc(c34)CC2N(C)C1 (stereo not drawn),.,.,.,.,.,.
CC(=O)c1c(C)n(CC2CCCO2)c2ccc(O)cc12 (stereo not drawn),.,.,.,.,.,.
CCN1C(=O)/C(=C/c2ccc3c(c2)CCN3CCCCl)C(=O)NC1=S,.,.,84,.,.,.
O=C1NC(=O)C(=Cc2ccc(-c3ccc(F)cc3O)o2)C(=O)N1,.,57,.,.,.,.
C[n+]1c(-c2ccccc2)cc(CCCCc2cc(-c3ccccc3)[n+](C)c(-c3ccccc3)c2)cc1-c1ccccc1,.,.,.,.,.,.
CN(C)C(=O)Oc1c(Cl)cc(Cl)c2cccnc12,.,.,.,.,.,.
CCCCCCCCn1sccc1=O,.,49,/,/,.,.
O=C(O)CC1OCC=C2CN3CCC45C6=CC(=O)C(=O)C([N+](=O)[O-])=C6NC4C1C2CC35 (stereo not drawn),/,/,.,106,/,/
CCCNC(=O)N1[C@H]2CC[C@@H]1C(C(=O)OC)=C(c1ccc(OC(F)(F)F)cc1)C2,.,.,/,/,.,.
CC(=O)c1c(C)n(Cc2ccccc2Cl)c2ccc(O)cc12,.,83,.,.,.,.
CCOC(=O)c1ccc(NC(=O)c2c(O)[nH]c(=O)[nH]c2=O)cc1,.,.,.,.,.,.
O=[N+]([O-])c1cc(-n2cnnn2)c(O)c([N+](=O)[O-])c1,.,.,.,.,.,.
CC(=O)c1ccc2c(c1)C1C(Cl)C(Sc3ccccc3[N+](=O)[O-])CC1C(c1ccccc1)N2 (stereo not drawn),.,.,66,.,.,.
O=C(O)CC1OCC=C2CN3CCC45c6ccccc6NC4C1C2CC35 (stereo not drawn),.,.,.,18,.,.
COC(=O)C1=C(C(=O)OC)SC2(S1)C(C(=O)OC)=C(C(=O)OC)Sc1c2ssc1=O,.,43,/,/,65,.
COCCO[C@H]1CC[C@@]2(C)C(=CCC3C2CC[C@@]2(C)C3CC[C@]2(C)O)C1 (stereo partly drawn),.,.,/,/,.,.
O=C(NC(C(Cl)Cl)N1CCOCC1)c1ccccc1 (stereo not drawn),.,.,.,68,.,.
CC1(CCl)CN1S(=O)(=O)c1ccccc1 (stereo not drawn),.,.,.,28,.,.
CCSc1nnc([C@@H](N)Cc2ccccc2)o1,.,.,.,.,.,.
c1ccc(NC2=NCCCS2)cc1,.,.,/,/,.,.
COc1ccc(/C=C/C(=O)NC(=S)N2C[C@H]3C[C@H](C2)c2cccc(=O)n2C3)cc1,.,.,.,.,.,.

# Compound activity: PubChem BioAssay, several laboratories
